Source: paper PMC3944088 (ACS chemical biology, 2013)

Key:
A549 NSCLC cells = assay: Cell viability of A549 NSCLC cells with GSK3 inhibitors; assay type: cell-based
In short: (§1)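 Viability read by ATP-based luminescence (CellTiter-Glo) after exposure of lung cancer cell lines to the test compound. For the GSK3 comparison in A549 cells, the known pan-GSK3 inhibitors BIO and LiCl were run alongside. Enantiomers were compared in A549 and H1648 cells.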

A549 cells [1] = assay: Apoptosis by PARP-1 cleavage in A549 cells; assay type: cell-based
In short: (§2)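 A549 cells were treated with the test compound or the reference pan-GSK3 inhibitor BIO (concentrations in μM), then lysates were immunoblotted for PARP-1 cleavage and total c-MET. In parallel, GSK3α and GSK3β were knocked down by siRNA, each alone, both combined, or with one siRNA targeting both, against a non-targeting control. These cells were blotted 72 hours post-transfection.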

c-MET [2] = assay: Total c-MET levels in A549 cells; assay type: cell-based
In short: as §2

[3] = tested on: panel of 24 KRAS-mutant and wild-type lung cancer cell lines; assay: Cell viability screen across a panel of 24 lung cancer cell lines; assay type: cell-based; details: 0.5 and 2.5 μM
In short: as §1

[4] = tested on: A549, H23 and H1648 NSCLC cell lines; assay: Dose-response inhibition of cellular viability in NSCLC cell lines; assay type: cell-based; details: for activity in inhibition of cellular viability (dose-response): A549, H23, H1648 NSCLC cell lines
In short: as §1

c-MET [5] = molecular target: T1, c-MET (Homo sapiens, UniProt P08581); assay: c-MET autophosphorylation in A549 cells; assay type: cell-based; details: 30 minute treatment, 250 nM for crizotinib, PHA-665752, PF-04217903
T1 sequence (P08581 25-1390): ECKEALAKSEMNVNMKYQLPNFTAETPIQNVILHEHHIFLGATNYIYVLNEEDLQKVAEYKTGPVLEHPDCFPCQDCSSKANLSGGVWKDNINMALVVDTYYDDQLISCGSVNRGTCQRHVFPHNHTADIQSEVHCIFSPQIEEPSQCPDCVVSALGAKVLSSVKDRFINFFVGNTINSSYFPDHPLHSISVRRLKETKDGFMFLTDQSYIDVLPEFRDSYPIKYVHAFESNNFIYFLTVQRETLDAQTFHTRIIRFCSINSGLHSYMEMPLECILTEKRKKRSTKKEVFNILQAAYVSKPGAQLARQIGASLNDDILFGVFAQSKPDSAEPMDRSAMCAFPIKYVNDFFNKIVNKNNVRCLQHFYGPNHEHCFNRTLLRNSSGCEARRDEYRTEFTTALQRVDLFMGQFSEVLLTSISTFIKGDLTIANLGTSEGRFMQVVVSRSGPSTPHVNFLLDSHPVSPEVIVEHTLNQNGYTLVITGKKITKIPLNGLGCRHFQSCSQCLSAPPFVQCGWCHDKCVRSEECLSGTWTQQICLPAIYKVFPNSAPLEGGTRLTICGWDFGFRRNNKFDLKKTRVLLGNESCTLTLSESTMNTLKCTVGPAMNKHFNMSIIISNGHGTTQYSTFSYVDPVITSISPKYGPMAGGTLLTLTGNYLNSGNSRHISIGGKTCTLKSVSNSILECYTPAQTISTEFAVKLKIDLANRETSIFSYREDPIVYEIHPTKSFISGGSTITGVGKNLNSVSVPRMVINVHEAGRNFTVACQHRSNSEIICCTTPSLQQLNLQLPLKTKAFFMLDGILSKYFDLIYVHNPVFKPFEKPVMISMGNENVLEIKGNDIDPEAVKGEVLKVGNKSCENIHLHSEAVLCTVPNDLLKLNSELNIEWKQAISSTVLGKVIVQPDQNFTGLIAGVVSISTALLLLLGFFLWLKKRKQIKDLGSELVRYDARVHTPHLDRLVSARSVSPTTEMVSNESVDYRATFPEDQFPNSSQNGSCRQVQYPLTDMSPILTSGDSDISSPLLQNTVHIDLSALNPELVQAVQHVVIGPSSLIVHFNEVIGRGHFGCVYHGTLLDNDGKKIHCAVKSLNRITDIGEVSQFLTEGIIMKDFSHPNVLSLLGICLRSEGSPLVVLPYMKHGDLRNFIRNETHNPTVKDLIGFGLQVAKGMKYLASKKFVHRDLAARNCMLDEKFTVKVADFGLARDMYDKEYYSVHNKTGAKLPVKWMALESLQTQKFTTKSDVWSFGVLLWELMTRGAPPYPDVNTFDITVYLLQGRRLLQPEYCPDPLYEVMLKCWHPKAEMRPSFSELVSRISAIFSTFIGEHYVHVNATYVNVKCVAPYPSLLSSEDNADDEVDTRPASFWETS

GSK3α = GSK3α (Homo sapiens, UniProt P49840); assay: In vitro kinase inhibition assay GSK3α; assay type: biochemical; details: Millipore and Reaction Biology platforms
Sequence of GSK3α (P49840 whole entry): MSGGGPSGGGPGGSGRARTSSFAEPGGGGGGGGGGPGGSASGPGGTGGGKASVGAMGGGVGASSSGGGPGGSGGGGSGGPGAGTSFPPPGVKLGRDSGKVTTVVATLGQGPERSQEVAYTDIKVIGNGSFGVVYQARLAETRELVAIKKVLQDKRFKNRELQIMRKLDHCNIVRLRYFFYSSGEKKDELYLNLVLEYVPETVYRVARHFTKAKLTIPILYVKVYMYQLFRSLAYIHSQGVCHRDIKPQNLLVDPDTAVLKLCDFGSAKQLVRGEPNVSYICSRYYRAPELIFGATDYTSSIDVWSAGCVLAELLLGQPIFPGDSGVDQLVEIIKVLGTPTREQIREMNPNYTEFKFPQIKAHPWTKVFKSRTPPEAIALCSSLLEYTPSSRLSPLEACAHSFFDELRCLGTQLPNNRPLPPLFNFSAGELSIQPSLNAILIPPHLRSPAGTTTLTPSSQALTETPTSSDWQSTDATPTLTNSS

GSK3β = GSK3β (Homo sapiens, UniProt P49841); assay: In vitro kinase inhibition assay GSK3β; assay type: biochemical; details: Millipore and Reaction Biology platforms
Sequence of GSK3β (P49841 whole entry): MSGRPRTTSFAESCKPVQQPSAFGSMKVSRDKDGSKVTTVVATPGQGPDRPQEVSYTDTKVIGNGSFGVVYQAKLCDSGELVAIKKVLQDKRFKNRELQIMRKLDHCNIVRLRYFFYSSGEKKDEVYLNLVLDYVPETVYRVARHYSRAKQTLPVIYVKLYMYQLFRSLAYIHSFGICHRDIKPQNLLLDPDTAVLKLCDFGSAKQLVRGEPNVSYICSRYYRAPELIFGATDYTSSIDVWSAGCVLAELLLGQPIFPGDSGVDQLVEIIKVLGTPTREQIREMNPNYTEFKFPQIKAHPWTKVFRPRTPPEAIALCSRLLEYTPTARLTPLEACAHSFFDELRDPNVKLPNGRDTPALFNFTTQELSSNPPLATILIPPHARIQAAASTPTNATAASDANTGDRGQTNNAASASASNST

c-MET [6] = molecular target: T1, c-MET; details: reported ref 8, 17; cited from earlier work
c-MET [7] = molecular target: T1, c-MET; assay: In vitro kinase inhibition c-MET; assay type: biochemical
β-catenin = assay: Total β-catenin levels in A549 cells; assay type: cell-based; details: A549 cells after treatment
[8] = tested on: MV-4–11 MLL-rearranged leukemia cells; assay: Viability of MV-4–11 MLL-rearranged leukemia cells; assay type: cell-based; details: MV-4–11 cells
[9] = tested on: RS4;11 MLL-rearranged leukemia cells; assay: Viability of RS4; assay type: cell-based; details: RS4;11 cells
[10] = tested on: MV-4–11 and RS4;11 MLL-rearranged leukemia cells; assay: β-catenin stabilisation and cell cycle in MLL-rearranged leukemia cells; assay type: cell-based
A549 cells [11] = assay: Cell cycle analysis in A549 cells; assay type: cell-based

For O=C1Nc2cc(Br)ccc2/C1=C1/Nc2ccccc2/C1=N\O [BIO], the “antiproliferative activity in A549 cells” value (A549 NSCLC cells) was “showed antiproliferative activity”, the “apoptosis indicated by PARP-1 cleavage” value (A549 cells [1]) was “able to induce apoptosis in A549 cells, albeit slightly delayed” and the “c-MET levels upon treatment” value (c-MET [2]) was “decreased c-MET levels”.
For [Cl-].[Li+] [LiCl], the “antiproliferative activity in A549 cells” value (A549 NSCLC cells) was “showed antiproliferative activity” and the “potency range of antiproliferative activity” value (A549 NSCLC cells) was “low millimolar activity”.
For OCCn1cc(-c2cnc3nnn(Cc4ccc5ncccc5c4)c3n2)cn1 [PF-04217903], the “effect on cellular viability across lung cancer cell line panel” value [3] was “no significant effects” and the “activity in inhibition of cellular viability (dose-response)” value [4] was “no measurable”.
With Cc1[nH]c(/C=C2\C(=O)Nc3ccc(S(=O)(=O)Cc4c(Cl)cccc4Cl)cc32)c(C)c1C(=O)N1CCC[C@@H]1CN1CCCC1 [PHA-665752] the “inhibition of c-MET autophosphorylation” value (c-MET [5]) was “effectively inhibited”.
With COc1cc2nccc(Oc3ccc(NC(=O)C4(C(=O)Nc5ccc(F)cc5)CC4)cc3)c2cc1OC [cabozantinib] the “effect on cellular viability across lung cancer cell line panel” value [3] was “no significant effects”.
With O=C1NC(=O)[C@H](c2cn3c4c(cccc24)CCC3)[C@H]1c1c[nH]c2ccccc12 [compound 7, (+)-3S,4S-tivantinib] the “activity in (−)-tivantinib-sensitive cell lines (cellular viability)” value ([4]; A549 and H1648 cells, compared with (−)-tivantinib) was “substantially weaker activity”, the “IC50 for inhibition of GSK3α in vitro kinase activity” value (GSK3α) was “significantly weaker inhibitor” and the “IC50 for inhibition of GSK3β in vitro kinase activity” value (GSK3β) was “significantly weaker inhibitor”. The “activity against c-MET” value (c-MET [6]) was “inactive”.
For C[C@@H](Oc1cc(-c2cnn(C3CCNCC3)c2)cnc1N)c1c(Cl)ccc(F)c1Cl [crizotinib], the “effect on cellular viability across lung cancer cell line panel” value [3] was “no significant effects” and the “activity in inhibition of cellular viability (dose-response)” value [4] was “only weak activity”.
For O=C1NC(=O)[C@@H](c2cn3c4c(cccc24)CCC3)[C@@H]1c1c[nH]c2ccccc12 [tivantinib], the “effect on cellular viability across lung cancer cell line panel” value [3] was “inhibited the viability of the majority of these”, the IC50 ([4]; read-out: IC50 for inhibition of cellular viability) was ~500 nM and the “inhibition of c-MET autophosphorylation” value (c-MET [5]) was “essentially no effect”. The “IC50 for inhibition of GSK3α in vitro kinase activity” value (GSK3α) was “upper nanomolar range”, the “IC50 for inhibition of GSK3β in vitro kinase activity” value (GSK3β) was “upper nanomolar range” and the “inhibition of c-MET (in vitro kinase)” value (c-MET [7]) was “only weakly inhibited”. For the same compound, the “total β-catenin levels” value (β-catenin) was “increase in total β-catenin levels”, the inhibition of viability [8] was “potently inhibited viability” and the inhibition of viability [9] was “potently inhibited viability”. The cell cycle effect [10] was “induced G1 cell cycle arrest”, the β-catenin stabilisation [10] was “stabilized β-catenin” and the “apoptosis indicated by PARP-1 cleavage” value (A549 cells [1]) was “induce apoptosis”. For the same compound, the “c-MET levels upon treatment” value (c-MET [2]) was “decreased c-MET levels” and the cell cycle effect (A549 cells [11]) was “G2/M cell cycle arrest”.
